This note sets out measurements from ChEMBL document CHEMBL4813946, “Discovery of novel 4-azaaryl-N-phenylpyrimidin-2-amine derivatives as potent and selective FLT3 inhibitors for acute myeloid leukaemia with FLT3 mutations” (Eur J Med Chem, 2021).

Assay [1] deals with Receptor-type tyrosine-protein kinase FLT3 (Homo sapiens) (UniProt P36888). Briefly: Inhibition of FLT3-mediated signalling pathway in human U-937 cells assessed as inhibition of S6RP phosphorylation upto 20 x GI50 concentration incubated for 6 hrs by western blot analysis. It counts as cell-based. In short, it runs like this: (§1)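 Cells lysed in phosphate lysis buffer with protease inhibitors and protein quantified. Western blots probed phospho and total STAT5, AKT, ERK, S6RP and eIF4E, plus full-length and cleaved PARP and caspase-3, with β-actin as loading control. At least two independent experiments.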

The test system of a further assay is THP-1. The experiment in a line: Antiproliferative activity against human THP-1 cells harboring wild type FLT3 assessed as reduction in cell viability after 72 hrs by resazurin assay. In kind it is functional. The gist of the method: (§2)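 Cells seeded and pre-incubated 24 h at 37 °C, 5% CO2, then given a five-fold dilution series of compound (from 10 mM DMSO stock) in medium, in triplicate. Resazurin added after 72 h exposure, 4 h in dark at 37 °C. Fluorescence read at 570/585 nm, normalised to DMSO vehicle. GI50 by non-linear regression; mean ± SD of at least two replicates.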
(In general: Alamar Blue is a resazurin reagent that responds to reducing activity.)

The subject of assay [2] is U-937. The experiment in a line: Antiproliferative activity against human U-937 cells harboring wild type/low FLT3 assessed as reduction in cell viability after 72 hrs by resazurin assay. It counts as functional. In short, it runs like this:
as §2

The test system of assay [3] is U-937. Briefly: Induction of apoptosis in human U937 cells assessed as viable cells at 1 x GI50 concentration incubated for 48 hrs by annexin V-FITC staining based flow cytometry (reference value: 86.25 %). In kind it is functional. For orientation: In flow cytometry, cells or beads pass a laser one at a time.
Assay [4] deals with U-937. Briefly: Induction of apoptosis in human U937 cells assessed as late apoptotic cells at 5 x GI50 concentration incubated for 48 hrs by annexin V-FITC staining based flow cytometry (Rvb =9.82 %). It counts as functional.
Assay [5] concerns U-937. The experiment in a line: Induction of apoptosis in human U937 cells assessed as viable cells at 5 x GI50 concentration incubated for 24 hrs by annexin V-FITC and propidium iodide staining based flow cytometry (reference value: 86.80 %). It counts as functional.
Assay [6] deals with Receptor-type tyrosine-protein kinase FLT3 (Homo sapiens, UniProt P36888, R595-E596INSEY). The experiment in a line: Inhibition of FLT3 R595_E596insEY mutant (unknown origin) incubated for 120 mins by ADP-glo based luminescence assay. Background: ADP-Glo first removes unused ATP, then detects ADP through luciferase.
The test system of assay [7] is MV4-11. The experiment in a line: Antiproliferative activity against human MV4-11 cells harboring FLT3-ITD mutant assessed as reduction in cell viability after 72 hrs by resazurin assay. It counts as functional. The gist of the method: as §2
Assay [8] concerns the target Receptor-type tyrosine-protein kinase FLT3 (Homo sapiens, UniProt P36888, F594-R595INSR). The experiment in a line: Inhibition of FLT3 F594_R595insR mutant (unknown origin) incubated for 120 mins by ADP-glo based luminescence assay.
For assay [9], the system named is MV4-11. The experiment in a line: Induction of apoptosis in human MV4-11 cells assessed as viable cells at 20 x GI50 concentration incubated for 48 hrs by annexin V-FITC and propidium iodide staining based flow cytometry (reference value: 91.87 %). In kind it is functional.
Assay [10] deals with MV4-11. The experiment in a line: Induction of apoptosis in human MV4-11 cells assessed as late apoptotic cells at 1 x GI50 concentration incubated for 48 hrs by annexin V-FITC and propidium iodide staining based flow cytometry (reference value: 6.59 %). In kind it is functional.
In assay [11] the target is Receptor-type tyrosine-protein kinase FLT3 (Homo sapiens) (UniProt P36888). Briefly: Inhibition of FLT3-mediated signalling pathway in human MV4-11 cells assessed as inhibition of STAT5 phosphorylation upto 20 x GI50 concentration incubated for 6 hrs by western blot analysis. In kind it is cell-based. In short, it runs like this:
as §1

Assay [12] has as its system MV4-11. The experiment in a line: Induction of apoptosis in human MV4-11 cells assessed as necrotic cells at 20 x GI50 concentration incubated for 24 hrs by annexin V-FITC and propidium iodide staining based flow cytometry (reference value: 0.75 %). It counts as functional.
For assay [13], the system named is MV4-11. The experiment in a line: Induction of apoptosis in human MV4-11 cells assessed as early apoptotic cells at 5 x GI50 concentration incubated for 24 hrs by annexin V-FITC and propidium iodide staining based flow cytometry (reference value: 2.12 %). It counts as functional.
Assay [14] addresses T1, Receptor-type tyrosine-protein kinase FLT3 (Homo sapiens, UniProt P36888).
T1 sequence (P36888 whole entry): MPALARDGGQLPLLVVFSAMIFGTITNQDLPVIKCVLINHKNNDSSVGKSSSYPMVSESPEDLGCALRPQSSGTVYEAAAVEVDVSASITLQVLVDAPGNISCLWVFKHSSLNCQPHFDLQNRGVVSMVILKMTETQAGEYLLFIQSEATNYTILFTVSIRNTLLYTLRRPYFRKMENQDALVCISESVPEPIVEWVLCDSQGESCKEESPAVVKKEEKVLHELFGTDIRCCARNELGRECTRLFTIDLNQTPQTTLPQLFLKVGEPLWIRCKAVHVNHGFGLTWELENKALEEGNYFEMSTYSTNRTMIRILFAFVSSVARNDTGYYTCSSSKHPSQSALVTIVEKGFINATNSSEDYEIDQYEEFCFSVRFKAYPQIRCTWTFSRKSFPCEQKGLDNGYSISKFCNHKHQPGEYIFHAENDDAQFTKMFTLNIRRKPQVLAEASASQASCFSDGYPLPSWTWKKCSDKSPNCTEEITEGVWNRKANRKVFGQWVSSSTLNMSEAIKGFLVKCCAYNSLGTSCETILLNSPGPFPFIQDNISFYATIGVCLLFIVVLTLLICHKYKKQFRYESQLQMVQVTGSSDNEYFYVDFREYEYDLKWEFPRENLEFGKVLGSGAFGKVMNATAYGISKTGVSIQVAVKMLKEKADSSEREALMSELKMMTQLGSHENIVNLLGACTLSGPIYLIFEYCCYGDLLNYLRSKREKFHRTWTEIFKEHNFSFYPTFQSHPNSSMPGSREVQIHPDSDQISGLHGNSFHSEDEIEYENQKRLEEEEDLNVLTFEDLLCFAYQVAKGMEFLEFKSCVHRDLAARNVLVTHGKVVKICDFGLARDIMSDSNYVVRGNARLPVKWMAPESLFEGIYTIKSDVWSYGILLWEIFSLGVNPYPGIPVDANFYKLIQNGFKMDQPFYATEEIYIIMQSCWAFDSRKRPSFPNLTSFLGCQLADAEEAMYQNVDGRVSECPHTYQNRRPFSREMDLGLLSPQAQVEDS
The experiment in a line: Inhibition of wild type FLT3 (unknown origin) using Glu/Tyr peptide substrate incubated for 120 mins measured after 40 mins incubation under dark by ADP-glo based luminescence assay. The gist of the method:
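In-house ADP-Glo assay with poly(Glu,Tyr) 4:1 substrate in 40 mM Tris pH 7.5, 20 mM MgCl2, 50 µM DTT, 0.1 mg/mL BSA. Kinase at 20 nM. ADP-Glo reagent 40 min in the dark, detection reagent 30–40 min, then luminescence. Ki was derived from IC50 by Cheng-Prusoff.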

The target in assay [15] is Receptor-type tyrosine-protein kinase FLT3 (Homo sapiens) (UniProt P36888). The experiment in a line: Inhibition of FLT3-mediated signalling pathway in human U-937 cells assessed as inhibition of ERK phosphorylation upto 20 x GI50 concentration incubated for 6 hrs by western blot analysis. In kind it is cell-based. The gist of the method:
as §1

The target is the same in assay [16]. The experiment in a line: Inhibition of FLT3-mediated signalling pathway in human MV4-11 cells assessed as inhibition of AKT phosphorylation upto 20 x GI50 concentration incubated for 6 hrs by western blot analysis. It counts as cell-based. The gist of the method: as §1
Assay [17] shares this target. Briefly: Inhibition of FLT3-mediated signalling pathway in human MV4-11 cells assessed as inhibition of eIF4E phosphorylation upto 20 x GI50 concentration incubated for 6 hrs by western blot analysis. In kind it is cell-based. The gist of the method:
as §1

Calls of active or inactive are those of the source. The calls are words filed in the database; no cut-off is given here. A value given as a limit tells only on which side of the number the result lay.

What is called GI50 is the concentration giving 50% growth inhibition. What is called Ki is the equilibrium dissociation constant of an inhibitor or competing ligand from its target. Read a low Ki as higher affinity.

Turning to `CC(=O)N1CCN(c2ccc(Nc3nccc(-c4cn(C)c5ncccc45)n3)cc2)CC1`, the inhibition result in assay [1], in assay [11], in assay [15], in assay [16] and in [17] was “Active” each time. Also, the GI50 is 7.72 µM with THP-1, greater than 10 µM with U-937 [2] and 0.074 µM with MV4-11 [7]. In addition, the Activity in the assay with U-937 [3] turned out to be 87.16%; in the assay with U-937 [4] it was 8.16%; in the assay with U-937 [5], 86.36%; with MV4-11 [9], 64.18%; in the assay with MV4-11 [10] it was 6.95%; in the assay with MV4-11 [12] it was 20.95%. In addition, in the assay with MV4-11 [13], the Activity is on record as 1.91%. Further, the Ki in assay [6] was found to be 0.077 µM; in [8], 0.054 µM; in [14] it was 0.009 µM.
